A selection: hits, their analogues and other compounds. The true share with any hit is near 4.8%.
Calb FLC = C. albicans growth modulation with fluconazole; C. albicans CaCi-2 (fluconazole-resistant clinical isolate) + fluconazole, Alamar Blue growth, 48 h; growth inhibition, % (no concentration beside the values); 300,000 tested, 0.57% active; AID 1979;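 active = growth inhibition above about 58% in most replicates, limit read from the data, passing the limit was not always enough; inconclusive = exactly half the replicates above a set limit; inactive = most replicates below a set limit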;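 note: all wells also contain fluconazole at 8 µg/ml as a sub-toxic cotreatment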
ALR inh = blocks human ALR sulfhydryl oxidase activity | P55789 | purified ALR, DTT oxidation, H2O2 HRP-luminol luminescence | inhibition, % (concentration not given with the values) | 290,000 tested, 3.8% active | AID 485317;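 active = mean replicate inhibition above about 79%, with every replicate also reaching it, limit read from the data; inconclusive = only one of the two criteria met; inactive = mean below limit and not every replicate reaching it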
Target sequence (P55789 whole entry, looked up): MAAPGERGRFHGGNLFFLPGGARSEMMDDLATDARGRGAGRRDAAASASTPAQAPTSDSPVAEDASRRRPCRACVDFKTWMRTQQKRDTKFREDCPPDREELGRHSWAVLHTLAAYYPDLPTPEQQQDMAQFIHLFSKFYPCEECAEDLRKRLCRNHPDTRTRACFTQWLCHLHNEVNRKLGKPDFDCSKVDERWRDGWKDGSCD
UCH37 DUB inh = inhibitors of human deubiquitinating enzyme UCH37. 330,000 tested, 0.33% active. inhibition, % (test concentration not listed). AID 588478. purified proteasome/UCH37, Ub-AMC cleavage fluorescence;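 active = mean inhibition over replicate wells above about 20%, limit read from the data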
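system = Proteasome-associated human UCH37 deubiquitinase | amount = 0.15 nM proteasome as dispensed | medium = pH 7.4 Tris-HCl (50 mM) with ovalbumin, ATP-MgCl2, DTT | incubation = 30 min preincubation with enzyme, 25 min cleavage at room temperature | detection = AMC fluorescence 355/460 nm | read-out basis = percent inhibition | controls = no-proteasome and no-compound wells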
ATG4B inh = ATG4B (human) cysteine protease inhibition | Q9Y4P1 | ATG4B cleavage of LC3-PLA2, NBD-HPC fluorescence, 1 h | inhibition, % at 8.33 µM | 340,000 tested, 0.51% active; in the data active = inhibition above about 40%
Target sequence (Q9Y4P1 whole entry, looked up): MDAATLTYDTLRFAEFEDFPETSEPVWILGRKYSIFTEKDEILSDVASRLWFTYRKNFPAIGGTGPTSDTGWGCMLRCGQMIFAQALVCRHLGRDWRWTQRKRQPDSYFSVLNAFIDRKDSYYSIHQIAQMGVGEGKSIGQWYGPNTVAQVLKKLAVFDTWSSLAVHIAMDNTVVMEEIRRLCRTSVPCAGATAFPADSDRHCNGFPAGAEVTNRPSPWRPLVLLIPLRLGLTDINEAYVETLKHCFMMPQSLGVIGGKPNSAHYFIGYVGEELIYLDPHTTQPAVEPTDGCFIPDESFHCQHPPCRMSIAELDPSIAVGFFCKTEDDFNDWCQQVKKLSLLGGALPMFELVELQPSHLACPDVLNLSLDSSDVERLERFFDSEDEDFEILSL
NALP3 yeast inh = blocks the NALP3 inflammasome reconstituted in yeast; inhibition, % at 10 µM; 330,000 tested, 0.39% active; Yeast reconstituted NLRP3/ASC/caspase-1, beta-gal luminescence, 24 h;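 active = inhibition of 50% or more; inactive = inhibition below 50%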
NALP1 inh = NALP1 inhibition; S. cerevisiae NALP1/ASC/caspase-1 growth, X-gal OD620, 72 h; 280,000 tested, 0.61% active; AID 2071; inhibition, % at 10 µM; in the data active = inhibition mostly above about 24%, no sharp cut-off; inactive = mostly below about 32%
Large screens that a line does not name were inactive.

CCN(CC)S(=O)(=O)c1cccc(C(=O)N/N=C/c2ccc(OC)c(O)c2)c1	ALR inh 97 (no result: UCH37 DUB inh)
CC(c1ccc(Cl)cc1)n1c(-c2ccc3ccccc3n2)n[nH]c1=S (centres undefined)	Calb FLC 79.1
O=C1OCC/C1=C\c1ccc(O)cc1	ALR inh 98.2
COc1cccc(C=NNC(=O)CNC(=O)C(c2ccccc2)c2ccccc2)c1O	none (no result: Calb FLC, ALR inh, ATG4B inh, NALP3 yeast inh, NALP1 inh)
O=C(c1ccco1)N1CCN=C1SCc1ccccc1Cl	ALR inh 99.1
CCOc1ccc(N2C(=O)CC(N3CCOCC3)C2=O)cc1 (centres undefined)	none
CC(=O)c1cnc(Nc2cccc(Cl)c2Cl)s1	Calb FLC 79.5
COc1ccc(C=NNC(=O)CNc2c(Br)cc(C)cc2Br)c(C(=O)O)c1OC	none (no result: Calb FLC, ALR inh, ATG4B inh, NALP3 yeast inh, NALP1 inh)
COc1ccc([C@H]2/C=C\CN(C(=O)CC(C)(C)C)[C@@H](C)C(=O)N2Cc2ccc(F)cc2)cc1	none (no result: NALP1 inh)
Cn1c(SCc2cccc([N+](=O)[O-])c2)nc2c(c1=O)SCC2	ALR inh 99
CC(C)c1nc(SCC(=O)Nc2ccc(N3CCOCC3)cc2)c2ccccc2n1	ALR inh 98.7
O=C(Cn1cc(C(F)(F)F)ccc1=O)N/N=C/c1ccc(O)cc1	ALR inh 99 (no result: UCH37 DUB inh)
S=c1[nH]ncn1/N=C/c1ccc(Br)cc1	ALR inh 98.0 (no result: UCH37 DUB inh)
CC(=NNC(=O)c1cc(-c2ccc(Cl)s2)[nH]n1)c1ccncc1	none (no result: Calb FLC, ALR inh, ATG4B inh, NALP3 yeast inh, NALP1 inh)
COc1ccc(C=NNC(=O)C(=O)NCc2cccnc2)cc1	none (no result: Calb FLC, ALR inh, ATG4B inh, NALP3 yeast inh, NALP1 inh)
COc1ccc(NC(=O)COc2ccc(C=Nn3c(C)nnc3C)cc2OC)cc1	none (no result: Calb FLC, ALR inh, ATG4B inh, NALP3 yeast inh, NALP1 inh)
Cc1nc2ccccc2cc1C(=O)NN=Cc1cccc([N+](=O)[O-])c1	none (no result: Calb FLC, ALR inh, ATG4B inh, NALP3 yeast inh, NALP1 inh)
COc1ccc(C2CC(=O)C(C=NCCCO)=C(O)C2)cc1 (centres undefined)	none
O=C(CNC(=O)c1ccco1)Nc1ccc(N2CCCCCC2)cc1	ALR inh 98 (no result: Calb FLC, NALP1 inh)
COc1cccc(N2CCN(C(=O)Nc3ccccc3Cl)CC2)c1	ALR inh 87.0
O=C(CSc1nnc(-c2cnccn2)n1Cc1ccco1)c1ccccc1	Calb FLC inconclusive, ALR inh 87.2
CC(=O)Nc1ncnc2c1c(-c1ccc(Cl)cc1)nn2C(C)(C)C	Calb FLC 102, NALP1 inh 42
CC(=O)c1c(-c2ccccc2)c2cc(Cl)ccc2[nH]c1=O	NALP1 inh 30.4
CC(=O)NN=C(C)CC(=O)NC(C)(C)C	none (no result: Calb FLC, ALR inh, ATG4B inh, NALP3 yeast inh, NALP1 inh)
ON=Cc1ccccc1Oc1ccc(Cl)cc1	none (no result: Calb FLC, ALR inh, ATG4B inh, NALP3 yeast inh, NALP1 inh)
S=c1[nH]ncn1N=Cc1cccc(Oc2ccccc2)c1	none (no result: Calb FLC, ALR inh, ATG4B inh, NALP3 yeast inh, NALP1 inh)
O=C(COc1ccc(Cl)cc1Cl)NN=Cc1ccc[nH]1	none (no result: Calb FLC, ALR inh, ATG4B inh, NALP3 yeast inh, NALP1 inh)
CC(C)(C)C(=O)N(Cc1nc2ccccc2c(=O)[nH]1)Cc1cccs1	none
CC(=NNc1ccc([N+](=O)[O-])cc1[N+](=O)[O-])C(C)C(C)C (centres undefined)	none (no result: Calb FLC, ALR inh, ATG4B inh, NALP3 yeast inh, NALP1 inh)
O=C(NCc1ccccc1)c1cccc(NC(=O)c2ccccc2)c1	none (no result: Calb FLC, ALR inh, UCH37 DUB inh, NALP3 yeast inh, NALP1 inh)
CCN(c1ccc(C(=O)CSc2nnc(C3CC3)n2C2CC2)cc1)S(C)(=O)=O	ALR inh 96.2 (no result: Calb FLC, NALP1 inh)
NC(Cc1ccc(Cl)cc1)=NOC(=O)Cc1ccc([N+](=O)[O-])cc1	none (no result: Calb FLC, ALR inh, ATG4B inh, NALP3 yeast inh, NALP1 inh)
CC(C)(C)c1ccc(CSc2nnc(-c3ccccn3)n2Cc2ccco2)cc1	none
N=c1c2c(-c3ccccc3)c(-c3ccccc3)n(Cc3ccccc3)c2ncn1CCO	Calb FLC 96.6
Cc1c(C(=O)NCc2cccnc2)oc2c1C(=O)CC(C)(C)C2	none
Cc1onc(-c2ccccc2Cl)c1C(=O)N1CCN=C1SCc1cccnc1	ALR inh 98.6
N#Cc1c(SCC(=O)Nc2nc3ccccc3s2)sc2c(O)cc(=O)[nH]c12	ALR inh 99 (no result: Calb FLC, NALP1 inh)
Cc1cc(/C=C(/C#N)c2nc3ccccc3[nH]2)c(C)n1-c1cccc([N+](=O)[O-])c1	none
Cc1ccc(NC(C)C(=O)NN=Cc2c[nH]c3ccccc23)cc1 (centres undefined)	none (no result: Calb FLC, ALR inh, ATG4B inh, NALP3 yeast inh, NALP1 inh)
CN1c2ccccc2C(C)(C)[C@]12C=Cc1cc(O)ccc1O2	ALR inh 87.8
CCOC(=O)c1cc(C)sc1N=CC1=C(O)CCCC1=O	none (no result: Calb FLC, ALR inh, ATG4B inh, NALP3 yeast inh, NALP1 inh)
Cc1cccc(C2CN(C)CCc3c2cc(O)c(O)c3Cl)c1 (centres undefined)	ALR inh 98 (no result: Calb FLC, NALP1 inh)
Cc1ccc(C(=O)N2CCN(c3ccccc3O)CC2)cc1S(=O)(=O)N1CCCCC1	ALR inh 97.6 (no result: NALP1 inh)
CC(=NN(C)C)c1ccc(OCCOc2ccc([N+](=O)[O-])cc2)cc1	none (no result: Calb FLC, ALR inh, ATG4B inh, NALP3 yeast inh, NALP1 inh)
COc1ccc(/C=N/n2cncn2)cc1CSc1ccccn1	ALR inh 99 (no result: UCH37 DUB inh)
CC1(C)CC(=O)C(C(c2ccco2)C2C(=O)CC(C)(C)CC2=O)C(=O)C1	Calb FLC inconclusive, ALR inh 83.5
Cn1c(=O)n(C)c2cc(S(=O)(=O)Nc3cc(Cl)ccc3O)ccc21	ALR inh 98.4
COc1ccc(CCNC(=O)c2cc3c(=O)n4cccc(C)c4nc3n(Cc3ccco3)c2=N)cc1OC	ALR inh 76 (no result: UCH37 DUB inh)
Cc1ccc(OCCN2CCN(CC(O)Cn3c4ccccc4c4ccccc43)CC2)cc1 (centres undefined)	NALP1 inh 76 (no result: ATG4B inh)
Cc1n[nH]c(=S)n1/N=C/c1ccccc1	ALR inh 96.8 (no result: UCH37 DUB inh)
C=CCOc1ccccc1C=c1sc2nc(=O)c(C)nn2c1=O	none (no result: Calb FLC, ALR inh, ATG4B inh, NALP3 yeast inh, NALP1 inh)
O=C(NNC1=NS(=O)(=O)c2ccccc21)c1ccc(Cl)cc1	ALR inh 89
Cc1ccc(N2CCN(N=Cc3ccncc3)CC2)cc1	none (no result: Calb FLC, ALR inh, ATG4B inh, NALP3 yeast inh, NALP1 inh)
CCN(CC)CC(=O)Nc1ccc2c(c1)Nc1ccccc1CC2	ALR inh 99
Cc1cc(C2=NNC(=NC3CC3)SC2)c(C)n1Cc1ccco1	none (no result: Calb FLC, ALR inh, NALP3 yeast inh)
CC(=NNC(=O)CCCOc1ccc(Cl)cc1Cl)c1ccc(C)o1	none (no result: Calb FLC, ALR inh, ATG4B inh, NALP3 yeast inh, NALP1 inh)
Cc1ccc2nc(/C(C#N)=C\c3cc(O)ccc3[N+](=O)[O-])[nH]c2c1	ALR inh 98
O=C(CSC1CC(=O)N(c2ccc(C(=O)O)cc2)C1=O)Nc1ccc2ccccc2c1 (centres undefined)	ALR inh 100
CCOc1ccccc1N1CCN(C/C=C/c2ccc(N(C)C)cc2)CC1	ALR inh 99
Cn1c(=O)c2c(nc(NN=Cc3cccnc3)n2Cc2ccc(F)cc2)n(C)c1=O	none (no result: Calb FLC, ALR inh, ATG4B inh, NALP3 yeast inh, NALP1 inh)
Cc1cc(=O)[nH]c(SCC(=O)Nc2nc(-c3ccccc3)cs2)n1	ALR inh 99 (no result: UCH37 DUB inh)
O=C(NN=Cc1sc(=O)n(-c2ccccc2)c1Cl)c1ccccc1	none (no result: Calb FLC, ALR inh, ATG4B inh, NALP3 yeast inh, NALP1 inh)
COCCn1c(C)cc(C2=NNC(=NC3CC3)SC2)c1C	ALR inh 96.9
N#Cc1ccc(C=NNC(=S)Nc2ccc(S(=O)(=O)N3CCOCC3)cc2)cc1	none (no result: Calb FLC, ALR inh, ATG4B inh, NALP3 yeast inh, NALP1 inh)
CCCCOc1ccc(C(=O)CCN2CCOCC2)cc1	ALR inh 97.6
O=C(CSc1n[nH]c(=O)[nH]c1=O)N/N=C/c1ccccc1O	none (no result: ALR inh, UCH37 DUB inh)
O=C(/C=C/c1ccc2c(c1)OCO2)Nc1c(C(=O)O)[nH]c2ccccc12	ALR inh 98 (no result: UCH37 DUB inh)

Screening results (PubChem)
